Measured values: ChEMBL document CHEMBL5724801, “EUbOPEN Chemogenomics Library - Multiplex” (2024)
Several values for one entry are separate records, joined by “and”; a condition that tells them apart may be missing. Equal entries are not always repeated.

What follows are molecules tested on HEK-293T (assay: Multiplex assay against HEK293T). Details: human, 12 h, 1 µM, compound concentration 1 uM.
Format: toxicity, cell-based
In short: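 Imaging took place on a CQ1 microscope at 37°C and 5% CO2 once compound had been added to live cells stained at seeding with Hoechst33342, BioTracker Green Microtubule Cytoskeleton Dye, MitoTracker Red and Annexin V Alexa Fluor 680. CellPathfinder machine-learning gating classed cells as Hoechst high-intensity objects or normal cells, classed normal cells as having healthy, pyknosed or fragmented nuclei, and classed pyknosed cells as mitotic or apoptotic. Tubulin, mitochondrial-mass and membrane-permeability phenotypes are per cents of the healthy-nucleus cells.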

Structure (SMILES) | Population Apoptotic (%) | Population Fragmented Nuclei (%) | Population Hoechst High Intensity Objects (%) | Population Membrane Permeable-Phenotype (%) | Population Mitochondria Different-Phenotype (%) | Population Mitotic Cells (%) | Population Normal (%) | Population Pyknosed Nuclei (%) | Total Cell Count | Population Healthy Nuclei (%)
CC(C)Oc1ccc(F)c(-c2cnc(N)c(C(=O)Nc3cnccc3N3CCC[C@@H](C(=O)O)C3)n2)c1 | 7.53% and 11.02% | 1.12% and 6.54% | 0.28% and 0% | 0% and 4% | 34.13% and 12% | 92.47% and 88.98% | 99.72% and 100% | 40.78% and 77.12% | 359 and 153 | –
CN[C@@H](C)C(=O)N[C@H](C(=O)N1CCC[C@H]1C(=O)Nc1snnc1-c1ccccc1)C1CCCCC1 [GDC-0152] | 31% and 60% | 5% | 5% and 7% | 0% | 41% and 62% | 68% and 39% | 94% and 92% | 15% and 14% | 444 and 314 | 78% and 79%
CC/C(=C(\c1ccc(O)cc1)c1ccc(OCCN(C)C)cc1)c1ccccc1 [AFIMOXIFENE] | 6.54% and 11.93% | 0.55% and 3.45% | 0.28% and 0% | 0.48% and 0% | 43.96% and 29.03% | 93.46% and 88.07% | 99.72% and 100% | 42.27% and 75.17% | 363 and 145 | 57.18% and 21.38%
O=C(O)Cc1ccccc1Nc1c(Cl)cccc1Cl [DICLOFENAC] | 36% and 52% | 7% | 5% and 10% | 0% | 53% and 61% | 63% and 47% | 94% and 89% | 14% and 13% | 376 and 324 | 77% and 79%

Same assay, conditions: human, 12 h, 1 µM, compound concentration 1 uM

Structure (SMILES) | Population Tubulin-Different-Phenotype (%)
CN[C@@H](C)C(=O)N[C@H](C(=O)N1CCC[C@H]1C(=O)Nc1snnc1-c1ccccc1)C1CCCCC1 [GDC-0152] | 35% and 26%
O=C(O)Cc1ccccc1Nc1c(Cl)cccc1Cl [DICLOFENAC] | 32% and 23%

Same assay, conditions: human, 12 h, 10 µM, compound concentration 10 uM

Structure (SMILES) | Population Apoptotic (%) | Population Fragmented Nuclei (%) | Population Hoechst High Intensity Objects (%) | Population Membrane Permeable-Phenotype (%) | Population Mitochondria Different-Phenotype (%) | Population Mitotic Cells (%) | Population Normal (%) | Population Pyknosed Nuclei (%) | Population Tubulin-Different-Phenotype (%) | Total Cell Count
CC(C)Oc1ccc(F)c(-c2cnc(N)c(C(=O)Nc3cnccc3N3CCC[C@@H](C(=O)O)C3)n2)c1 | 24.14% and 33.33% | 7.04% and 7.45% | 1.97% and 0% | 4.08% and 0% | 31.63% and 17.39% | 75.86% and 66.67% | 98.03% and 100% | 43.72% and 78.26% | 70.41% and 47.83% | 203 and 161
CN[C@@H](C)C(=O)N[C@H](C(=O)N1CCC[C@H]1C(=O)Nc1snnc1-c1ccccc1)C1CCCCC1 [GDC-0152] | 50% and 72% | 6% and 7% | 13% and 20% | 0% | 78% and 89% | 49% and 28% | 86% and 80% | 20% and 18% | 78% and 72% | 362 and 330
CC/C(=C(\c1ccc(O)cc1)c1ccc(OCCN(C)C)cc1)c1ccccc1 [AFIMOXIFENE] | 25.32% and 29.82% | 2.69% and 7.52% | 0% | – | 25.19% and 44.44% | 74.68% and 70.18% | 100% | 53.2% and 85.71% | 8.4% and 22.22% | 297 and 133
O=C(O)Cc1ccccc1Nc1c(Cl)cccc1Cl [DICLOFENAC] | 30% and 57% | 7% | 6% and 14% | 0% | 45% and 68% | 69% and 42% | 93% and 85% | 14% and 17% | 35% | 480 and 370

Same assay, conditions: human, 12 h, 10 µM, compound concentration 10 uM

Structure (SMILES) | Population Healthy Nuclei (%)
CN[C@@H](C)C(=O)N[C@H](C(=O)N1CCC[C@H]1C(=O)Nc1snnc1-c1ccccc1)C1CCCCC1 [GDC-0152] | 73%
O=C(O)Cc1ccccc1Nc1c(Cl)cccc1Cl [DICLOFENAC] | 77% and 75%

Same assay, conditions: human, 24 h, 1 µM, compound concentration 1 uM

Structure (SMILES) | Population Apoptotic (%) | Population Fragmented Nuclei (%) | Population Hoechst High Intensity Objects (%) | Population Membrane Permeable-Phenotype (%) | Population Mitochondria Different-Phenotype (%) | Population Mitotic Cells (%) | Population Normal (%) | Population Tubulin-Different-Phenotype (%) | Population Healthy Nuclei (%) | Population Pyknosed Nuclei (%)
CC(C)Oc1ccc(F)c(-c2cnc(N)c(C(=O)Nc3cnccc3N3CCC[C@@H](C(=O)O)C3)n2)c1 | 17% and 27.27% | 0.79% and 9.15% | 0% | 1.73% and 0% | 12.59% and 10% | 83% and 72.73% | 100% | 24.69% and 10% | – | –
CN[C@@H](C)C(=O)N[C@H](C(=O)N1CCC[C@H]1C(=O)Nc1snnc1-c1ccccc1)C1CCCCC1 [GDC-0152] | 30% and 38% | 8% and 5% | 4% and 6% | 1% and 0% | 28% and 53% | 69% and 61% | 95% and 93% | 23% and 22% | 80% and 82% | 10% and 12%
CC/C(=C(\c1ccc(O)cc1)c1ccc(OCCN(C)C)cc1)c1ccccc1 [AFIMOXIFENE] | 8.84% and 19.33% | 1.87% and 0.54% | 0% | 1.45% and 3.03% | 15.56% and 16.67% | 91.16% and 80.67% | 100% | 15.56% and 13.64% | 75.2% and 35.48% | 22.93% and 63.98%
O=C(O)Cc1ccccc1Nc1c(Cl)cccc1Cl [DICLOFENAC] | 30% and 45% | 7% and 6% | 3% and 10% | 0% | 44% and 37% | 69% and 54% | 96% and 89% | 24% and 9% | 76% and 78% | 15% and 14%

Same assay, conditions: human, 24 h, 1 µM, compound concentration 1 uM

Structure (SMILES) | Total Cell Count
CN[C@@H](C)C(=O)N[C@H](C(=O)N1CCC[C@H]1C(=O)Nc1snnc1-c1ccccc1)C1CCCCC1 [GDC-0152] | 601 and 387
O=C(O)Cc1ccccc1Nc1c(Cl)cccc1Cl [DICLOFENAC] | 456 and 418

Same assay, conditions: human, 24 h, 10 µM, compound concentration 10 uM

Structure (SMILES) | Population Apoptotic (%) | Population Fragmented Nuclei (%) | Population Healthy Nuclei (%) | Population Hoechst High Intensity Objects (%) | Population Membrane Permeable-Phenotype (%) | Population Mitochondria Different-Phenotype (%) | Population Mitotic Cells (%) | Population Normal (%) | Population Pyknosed Nuclei (%) | Total Cell Count
CC(C)Oc1ccc(F)c(-c2cnc(N)c(C(=O)Nc3cnccc3N3CCC[C@@H](C(=O)O)C3)n2)c1 | 20.45% and 46.61% | 3.49% and 7.1% | 62.4% and 28.42% | 0.77% and 0% | 1.86% and 0% | 33.54% and 11.54% | 79.55% and 53.39% | 99.23% and 100% | 34.11% and 64.48% | 260 and 183
CN[C@@H](C)C(=O)N[C@H](C(=O)N1CCC[C@H]1C(=O)Nc1snnc1-c1ccccc1)C1CCCCC1 [GDC-0152] | 45% and 60% | 10% and 12% | 71% and 68% | 7% and 21% | 0% | 74% and 80% | 54% and 40% | 92% and 78% | 17% and 19% | 454 and 400
CC/C(=C(\c1ccc(O)cc1)c1ccc(OCCN(C)C)cc1)c1ccccc1 [AFIMOXIFENE] | 49.01% and 63.64% | 2.59% and 6.2% | – | 0% | 0.44% and 4.55% | 40.44% and 36.36% | 50.99% and 36.36% | 100% | 39.12% and 76.74% | 386 and 129
O=C(O)Cc1ccccc1Nc1c(Cl)cccc1Cl [DICLOFENAC] | 25% and 49% | 10% | 77% and 75% | 4% and 9% | 0% | 29% and 50% | 74% and 50% | 95% and 90% | 12% and 14% | 650 and 462

Same assay, conditions: human, 24 h, 10 µM, compound concentration 10 uM

Structure (SMILES) | Population Tubulin-Different-Phenotype (%)
CN[C@@H](C)C(=O)N[C@H](C(=O)N1CCC[C@H]1C(=O)Nc1snnc1-c1ccccc1)C1CCCCC1 [GDC-0152] | 69% and 58%
CC/C(=C(\c1ccc(O)cc1)c1ccc(OCCN(C)C)cc1)c1ccccc1 [AFIMOXIFENE] | 28.44% and 27.27%
O=C(O)Cc1ccccc1Nc1c(Cl)cccc1Cl [DICLOFENAC] | 29% and 26%

Same assay, conditions: human, 48 h, 1 µM, compound concentration 1 uM

Structure (SMILES) | Population Apoptotic (%) | Population Fragmented Nuclei (%) | Population Healthy Nuclei (%) | Population Hoechst High Intensity Objects (%) | Population Membrane Permeable-Phenotype (%) | Population Mitochondria Different-Phenotype (%) | Population Mitotic Cells (%) | Population Normal (%) | Population Pyknosed Nuclei (%) | Population Tubulin-Different-Phenotype (%)
CC(C)Oc1ccc(F)c(-c2cnc(N)c(C(=O)Nc3cnccc3N3CCC[C@@H](C(=O)O)C3)n2)c1 | 8.84% and 23.26% | 3.08% and 2.66% | 77.03% and 51.6% | 0.22% and 0% | 3.42% and 2.06% | 29.39% and 26.8% | 91.16% and 76.74% | 99.78% and 100% | 19.89% and 45.74% | –
CN[C@@H](C)C(=O)N[C@H](C(=O)N1CCC[C@H]1C(=O)Nc1snnc1-c1ccccc1)C1CCCCC1 [GDC-0152] | 31% and 40% | 12% and 10% | 78% and 82% | 4% and 3% | 1% | 22% and 29% | 68% and 60% | 95% and 96% | 9% and 6% | 16%
CC/C(=C(\c1ccc(O)cc1)c1ccc(OCCN(C)C)cc1)c1ccccc1 [AFIMOXIFENE] | 7.69% and 13.19% | 1.84% and 1.61% | 85.71% and 61.85% | 0% and 0.8% | 6.52% and 3.25% | 18.34% and 27.92% | 92.31% and 86.81% | 100% and 99.2% | 12.45% and 36.55% | –
O=C(O)Cc1ccccc1Nc1c(Cl)cccc1Cl [DICLOFENAC] | 23% and 33% | 11% and 15% | 82% and 79% | 2% | 1% | 22% and 16% | 76% and 66% | 97% | 6% and 4% | 15% and 10%

Same assay, conditions: human, 48 h, 1 µM, compound concentration 1 uM

Structure (SMILES) | Total Cell Count
CN[C@@H](C)C(=O)N[C@H](C(=O)N1CCC[C@H]1C(=O)Nc1snnc1-c1ccccc1)C1CCCCC1 [GDC-0152] | 928 and 603
O=C(O)Cc1ccccc1Nc1c(Cl)cccc1Cl [DICLOFENAC] | 730 and 697

Same assay, conditions: human, 48 h, 10 µM, compound concentration 10 uM

Structure (SMILES) | Population Apoptotic (%) | Population Fragmented Nuclei (%) | Population Healthy Nuclei (%) | Population Hoechst High Intensity Objects (%) | Population Membrane Permeable-Phenotype (%) | Population Mitochondria Different-Phenotype (%) | Population Mitotic Cells (%) | Population Normal (%) | Population Pyknosed Nuclei (%) | Population Tubulin-Different-Phenotype (%)
CC(C)Oc1ccc(F)c(-c2cnc(N)c(C(=O)Nc3cnccc3N3CCC[C@@H](C(=O)O)C3)n2)c1 | 31.37% and 50.7% | 10.59% and 8.51% | 74.41% and 53.72% | 0.29% and 0.53% | 7.11% and 0.99% | 69.96% and 27.72% | 68.63% and 49.3% | 99.71% and 99.47% | 15% and 37.77% | 27.67% and 73.27%
CN[C@@H](C)C(=O)N[C@H](C(=O)N1CCC[C@H]1C(=O)Nc1snnc1-c1ccccc1)C1CCCCC1 [GDC-0152] | 47% and 60% | 12% | 73% and 70% | 16% and 21% | 0% | 74% and 76% | 52% and 39% | 83% and 78% | 13% and 17% | 55% and 52%
CC/C(=C(\c1ccc(O)cc1)c1ccc(OCCN(C)C)cc1)c1ccccc1 [AFIMOXIFENE] | 39.87% and 62.5% | 2.24% and 6.98% | 66.53% and 24.81% | 0.2% and 0% | 3.37% and 9.38% | 77.3% and 65.62% | 60.13% and 37.5% | 99.8% and 100% | 31.22% and 68.22% | –
O=C(O)Cc1ccccc1Nc1c(Cl)cccc1Cl [DICLOFENAC] | 36% | 12% and 16% | 80% and 75% | 3% and 4% | 1% and 0% | 17% and 36% | 63% | 96% and 95% | 7% | 18% and 17%

Same assay, conditions: human, 48 h, 10 µM, compound concentration 10 uM

Structure (SMILES) | Total Cell Count
CC(C)Oc1ccc(F)c(-c2cnc(N)c(C(=O)Nc3cnccc3N3CCC[C@@H](C(=O)O)C3)n2)c1 | 341 and 189
CN[C@@H](C)C(=O)N[C@H](C(=O)N1CCC[C@H]1C(=O)Nc1snnc1-c1ccccc1)C1CCCCC1 [GDC-0152] | 538 and 417
O=C(O)Cc1ccccc1Nc1c(Cl)cccc1Cl [DICLOFENAC] | 883 and 649
